Published values of several laboratories.
Target: Calcium/calmodulin-dependent protein kinase kinase 1 (CAMKK1, Homo sapiens, UniProt Q8N5S9)

SMILES | observed | mode | technique | concentration | measurement | value
CCCCN(CCCC)C(=O)CN1C[C@H](c2cc(OC)c3c(c2)OCO3)[C@@H](C(=O)O)[C@@H]1CC(C)(C)CCC | cell-free assay | – | competition with immobilised ligand | 1 µM | remaining binding | 100%
c1ccc(CNc2nc(N3CCOc4ccccc43)nc3c2CCCC3)cc1 | target engagement in cells | inhibitor | chemoproteomics | 20 mM | inhibition | -7.1%
Cc1sc(C(=O)NC2COC2)cc1-n1cc(NC(=O)Nc2c(F)cccc2Cl)cn1 | enzyme activity | inhibitor | – | 10 µM | remaining activity | 121%
Cc1ccc(C(=O)NCc2ccsc2)cc1C#Cc1cn(C(C)C)c2ncnc(N)c12 | enzyme activity | inhibitor | – | 1 µM | activity vs control | 84%
COCCOc1nc(-c2ccc(Cl)nc2)nc2c1CN(C(=O)c1ncn3ccccc13)CC2 | cell-free assay | – | competition with immobilised ligand | 0.1 µM | remaining binding | 100%
O=C1NC(=O)c2cc(Nc3ccc(F)cc3)c(Nc3ccc(F)cc3)cc21 | cell-free assay | – | – | 0.5 µM | remaining signal | 90.2%
CCCOc1ccc([C@H]2[C@H](C(=O)O)[C@@H](c3ccc4c(c3)OCO4)CN2CC(=O)Nc2c(CC)cccc2CC)cc1 | cell-free assay | – | competition with immobilised ligand | 1 µM | remaining binding | 86%
Cn1c2c(Cl)c(Cl)ccc2c2cn[nH]c(=O)c21 | thermal stability | – | DSF | 10 µM | ΔTm | 0.5 °C
O=C1Nc2ccc(Cl)cc2C1=Cc1cc(Cl)c(O)c(Cl)c1 | cell-free assay | – | – | 0.5 µM | remaining signal | 52.5%
Cc1c(NC(=O)c2cc(C(N)=O)nc3cc(F)ccc23)c(C(F)(F)F)nn1Cc1ccc(C#N)cc1 | cell-free assay | – | competition with immobilised ligand | 1 µM | remaining binding | 97%
Oc1ccc(-c2nc(-c3ccncc3)c(-c3ccc(F)cc3)[nH]2)cc1 | cell-free assay | – | – | 0.5 µM | remaining signal | 123%
COc1cc(Cl)c(C(=O)N[C@@H](CN[C@H]2CC[C@@H](N)CC2)Cc2ccc(C#N)cc2)cc1-c1ccc(CN[C@H](C)c2ccc(C)cc2)o1 | enzyme activity | inhibitor | – | 1 µM | remaining activity | 100%
Cn1c2c(c3ccc(Cl)c(Cl)c31)C(C#N)C1(CCN(C(=O)OC(C)(C)C)CC1)NC2=O (racemic) | thermal stability | – | DSF | 10 µM | ΔTm | -0.1 °C
O=C(Nc1cnn(-c2csc(C(=O)NC3COC3)c2)c1)Nc1c(F)cccc1Cl | enzyme activity | inhibitor | – | 5 µM | remaining activity | 93.7%
Cc1nc(N2CC[C@@H](O)C2)ncc1-c1cc(C(F)(F)F)cc2[nH]ncc12 | binding | – | competition with immobilised ligand | 1 µM | remaining binding | 100%
Cn1c2c(c3ccc(Cl)c(Cl)c31)C(C#N)C(C)(C)NC2=O (stereo not drawn) | thermal stability | – | DSF | 10 µM | ΔTm | 2.6 °C
NS(=O)(=O)c1cc(NC(=O)Cc2ccccc2)ccc1Oc1cccc(Cl)c1 | cell-free assay | – | competition with immobilised ligand | 1 µM | remaining binding | 100%
CN(c1ncccc1CNc1nc(Nc2ccc3c(c2)CC(=O)N3)ncc1C(F)(F)F)S(C)(=O)=O | enzyme activity | inhibitor | – | 1 µM | inhibition | 46%
